Measurements reported in PubChem BioAssay AID1451 (NMMLSC, 2008).
Some of the results follow. A number with no mark means an inactive call.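 The calls were made as follows: active = inhibition of pump activity above 50%; inactive = the rest.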

Target: ATP-dependent translocase ABCB1 (Homo sapiens) (UniProt P08183)
Assay: ABCB1 efflux pump inhibitors, confirmation, cell-based, single point, ABCG2 counter-screen (AID 1451);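 also: 0% = DMSO and 100% = nicardipine full pump inhibition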
Conditions: CCRF-Adr cells, JC-1 efflux, flow cytometry; at 6.6 µM; active compounds read high
In short: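 Material: ABCB1-expressing CCRF-Adr cells. Quantity: 3 million cells per mL final in well. Reagent: JC-1 fluorescent efflux-pump substrate. Compound: single test-compound dose, 6.6 µM final. Schedule: 10 min exposure, 25 °C. Measured by: flow cytometry, 530 nm emission. Controls: nicardipine as high control, DMSO as low control.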

Chain of ATP-dependent translocase ABCB1 (Homo sapiens) (P08183 whole entry, looked up): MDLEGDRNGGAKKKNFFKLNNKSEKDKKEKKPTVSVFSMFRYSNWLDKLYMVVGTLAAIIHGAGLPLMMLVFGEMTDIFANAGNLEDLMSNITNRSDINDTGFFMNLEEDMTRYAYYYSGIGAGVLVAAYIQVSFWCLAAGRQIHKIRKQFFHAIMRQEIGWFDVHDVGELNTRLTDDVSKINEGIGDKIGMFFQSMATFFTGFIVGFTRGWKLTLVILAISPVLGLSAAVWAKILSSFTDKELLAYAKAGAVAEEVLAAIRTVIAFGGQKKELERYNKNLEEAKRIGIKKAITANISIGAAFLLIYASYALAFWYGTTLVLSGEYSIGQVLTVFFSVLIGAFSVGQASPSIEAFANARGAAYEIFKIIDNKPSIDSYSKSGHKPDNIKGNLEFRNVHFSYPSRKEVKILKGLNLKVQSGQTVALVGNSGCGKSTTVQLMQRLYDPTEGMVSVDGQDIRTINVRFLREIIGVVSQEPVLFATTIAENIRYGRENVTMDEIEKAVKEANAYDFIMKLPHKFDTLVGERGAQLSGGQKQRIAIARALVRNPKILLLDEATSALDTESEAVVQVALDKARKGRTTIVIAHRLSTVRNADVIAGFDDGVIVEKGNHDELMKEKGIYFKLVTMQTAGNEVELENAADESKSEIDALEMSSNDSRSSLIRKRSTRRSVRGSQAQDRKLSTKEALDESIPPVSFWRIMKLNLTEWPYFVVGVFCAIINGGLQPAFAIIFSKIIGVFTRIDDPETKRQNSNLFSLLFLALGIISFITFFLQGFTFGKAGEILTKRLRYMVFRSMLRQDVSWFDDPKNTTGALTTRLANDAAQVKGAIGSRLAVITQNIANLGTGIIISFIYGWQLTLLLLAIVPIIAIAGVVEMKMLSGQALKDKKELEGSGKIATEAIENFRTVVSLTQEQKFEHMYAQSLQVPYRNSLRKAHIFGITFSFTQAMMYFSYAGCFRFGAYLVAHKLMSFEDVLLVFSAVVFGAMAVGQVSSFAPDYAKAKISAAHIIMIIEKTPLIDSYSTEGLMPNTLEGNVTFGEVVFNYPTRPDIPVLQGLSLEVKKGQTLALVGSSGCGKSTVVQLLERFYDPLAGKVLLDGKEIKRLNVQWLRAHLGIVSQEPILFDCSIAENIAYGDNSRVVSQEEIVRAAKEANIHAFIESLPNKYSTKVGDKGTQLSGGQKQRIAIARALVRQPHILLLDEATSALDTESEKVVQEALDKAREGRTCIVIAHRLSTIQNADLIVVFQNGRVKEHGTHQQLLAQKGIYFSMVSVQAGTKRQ

COC(=O)COc1cc(C)cc2oc(=O)c3c(c12)CCCC3
inhibition: 1.84%
